Active and inactive are the calls of the source. The rule behind the calls is not given here.
How the values were obtained:
[1] = target: T1, Protein cereblon/Protein deacetylase HDAC6 (Homo sapiens, UniProt Q9UBN7+Q96SW2); experiment: Protac activity at CRBN/HDAC6 in human MM1S cells assessed as HDAC6 degradation at 10 to 100 nM measured after 6 hrs by Western blot analysis; type: cell-based
Target sequence in this assay (Q96SW2 whole entry, looked up): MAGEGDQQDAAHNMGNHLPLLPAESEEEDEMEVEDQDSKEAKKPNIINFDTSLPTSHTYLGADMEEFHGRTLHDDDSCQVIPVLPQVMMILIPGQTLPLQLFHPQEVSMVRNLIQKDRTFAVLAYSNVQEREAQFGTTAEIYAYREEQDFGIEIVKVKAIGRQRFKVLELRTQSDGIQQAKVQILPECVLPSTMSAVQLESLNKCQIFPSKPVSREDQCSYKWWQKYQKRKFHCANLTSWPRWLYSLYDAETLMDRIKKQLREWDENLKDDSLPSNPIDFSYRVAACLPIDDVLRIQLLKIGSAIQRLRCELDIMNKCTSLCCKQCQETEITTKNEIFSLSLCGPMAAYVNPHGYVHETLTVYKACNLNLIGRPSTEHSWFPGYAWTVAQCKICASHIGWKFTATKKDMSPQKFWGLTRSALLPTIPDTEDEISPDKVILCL
Target sequence in this assay (Q9UBN7 whole entry, looked up): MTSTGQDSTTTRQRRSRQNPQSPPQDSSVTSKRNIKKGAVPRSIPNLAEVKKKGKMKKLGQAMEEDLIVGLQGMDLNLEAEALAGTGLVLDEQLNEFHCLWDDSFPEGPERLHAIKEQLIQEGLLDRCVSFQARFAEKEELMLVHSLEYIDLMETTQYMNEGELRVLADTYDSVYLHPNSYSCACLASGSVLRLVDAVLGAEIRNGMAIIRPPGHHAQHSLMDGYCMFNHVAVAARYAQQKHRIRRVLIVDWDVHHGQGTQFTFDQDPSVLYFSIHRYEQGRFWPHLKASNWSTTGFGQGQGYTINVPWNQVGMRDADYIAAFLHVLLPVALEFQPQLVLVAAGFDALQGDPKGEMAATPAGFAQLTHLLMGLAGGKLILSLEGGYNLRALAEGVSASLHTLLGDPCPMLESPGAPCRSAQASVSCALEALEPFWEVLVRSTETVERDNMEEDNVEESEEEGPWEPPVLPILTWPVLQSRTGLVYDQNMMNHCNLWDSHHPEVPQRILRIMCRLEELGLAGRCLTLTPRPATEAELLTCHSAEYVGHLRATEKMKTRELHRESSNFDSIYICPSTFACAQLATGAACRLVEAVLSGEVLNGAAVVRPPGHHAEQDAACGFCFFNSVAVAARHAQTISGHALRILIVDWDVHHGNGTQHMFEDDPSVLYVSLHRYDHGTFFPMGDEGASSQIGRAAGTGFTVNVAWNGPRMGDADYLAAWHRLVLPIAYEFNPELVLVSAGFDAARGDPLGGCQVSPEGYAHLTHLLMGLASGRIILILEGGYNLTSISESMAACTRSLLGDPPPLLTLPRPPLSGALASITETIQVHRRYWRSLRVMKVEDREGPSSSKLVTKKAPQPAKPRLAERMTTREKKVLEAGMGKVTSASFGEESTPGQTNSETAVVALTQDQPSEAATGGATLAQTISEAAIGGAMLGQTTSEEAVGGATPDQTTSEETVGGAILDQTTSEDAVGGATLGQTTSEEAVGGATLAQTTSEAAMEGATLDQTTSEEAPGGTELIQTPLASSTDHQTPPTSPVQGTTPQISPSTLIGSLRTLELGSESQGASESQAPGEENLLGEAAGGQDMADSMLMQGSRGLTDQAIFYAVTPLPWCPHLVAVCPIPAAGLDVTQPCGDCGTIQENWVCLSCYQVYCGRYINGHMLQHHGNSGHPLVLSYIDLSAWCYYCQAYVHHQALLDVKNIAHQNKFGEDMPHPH

[2] = target: T1, Protein cereblon/Protein deacetylase HDAC6; experiment: Protac activity at CRBN/HDAC6 in human MM1S cells assessed as HDAC6 degradation at 100 nM measured after 6 hrs by Western blot analysis; type: cell-based
Target sequence in this assay (Q96SW2 whole entry, looked up): as the sequence (Q96SW2 whole entry, looked up) above
Target sequence in this assay (Q9UBN7 whole entry, looked up): as the sequence (Q9UBN7 whole entry, looked up) above

MM1.S [3] = experiment: Antiproliferative activity against human MM1S cells assessed as reduction in cell viability at 1 uM measured after 72 hrs by resazurin dye based assay; type: functional
[4] = target: T1, Protein cereblon/Protein deacetylase HDAC6; experiment: Protac activity at CRBN/HDAC6 in human MM1S cells assessed as HDAC6 degradation measured after 6 hrs by ELISA relative to control; type: cell-based
Summary of the method: (§1)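 In-cell ELISA: MM1S cells (5 × 10^4 per well) seeded overnight, treated 6 h (dosed as 5× medium; 0.1 nM–1 μM or 10/100 nM). Fixed in 8% formaldehyde/TBS, permeabilized with 0.1% Triton X, peroxidase quenched with 1% H2O2, blocked in 5% BSA. Anti-HDAC6 rabbit mAb (1:1000, 2 h) then HRP secondary; TMB read as OD450 − OD570. Background wells lacked primary antibody. Signal normalized to Janus Green and to DMSO wells, n = 3. DC50/Dmax from three-parameter fit.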
Target sequence in this assay (Q96SW2 whole entry, looked up): as the sequence (Q96SW2 whole entry, looked up) above
Target sequence in this assay (Q9UBN7 whole entry, looked up): as the sequence (Q9UBN7 whole entry, looked up) above

[5] = target: T1, Protein cereblon/Protein deacetylase HDAC6; experiment: Protac activity at CRBN/HDAC6 in human MM1S cells assessed as HDAC6 degradation measured after 6 hrs by ELISA; type: cell-based; summary of the method: as §1
Target sequence in this assay (Q9UBN7 whole entry): as the sequence (Q9UBN7 whole entry, looked up) above
Target sequence in this assay (Q96SW2 whole entry): as the sequence (Q96SW2 whole entry, looked up) above

[6] = target: T1, Protein cereblon/Protein deacetylase HDAC6; experiment: Protac activity at CRBN/HDAC6 in human HepG2 cells assessed as HDAC6 degradation up to 1 uM incubated for 6 hrs by Western blot analysis; type: cell-based
Target sequence in this assay (Q96SW2 whole entry, looked up): as above
Target sequence in this assay (Q9UBN7 whole entry, looked up): as the sequence (Q9UBN7 whole entry, looked up) above

MM1.S [7] = experiment: Antiproliferative activity against human MM1S cells assessed as reduction in cell viability measured after 72 hrs by resazurin dye based assay; type: functional
Summary of the method: (§2)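 MM1S cells seeded at 1 × 10^4 per well, left overnight, then given compound or DMSO vehicle (added as 5× dosing medium) for 72 h at 37 °C, 5% CO2. Resazurin added (10× solution, 1 mg/mL), then incubated overnight at 37 °C. OD read at 570 and 600 nm. Viability is relative to vehicle, n = 3. Curves fitted as [inhibitor] vs response (three parameters); test range 0.3 nM–3 μM.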

MM1.S [8] = experiment: Antiproliferative activity against human MM1S cells assessed as reduction in cell viability measured after 72 hrs by resazurin dye based assay relative to control; type: functional; summary of the method: as §2

| Activity [1] | Structure (SMILES) | Activity (MM1.S [3]) | other results |
| --- | --- | --- | --- |
| Active | CCCCN(Cc1ccc(C(=O)NO)cc1)C(=O)Nc1ccc(OCCCCn2cc(CCNc3cccc4c3C(=O)N(C3CCC(=O)NC3=O)C4=O)nn2)cc1 (configuration not stated) |  |  |
|  | CCCCN(Cc1ccc(C(=O)NO)cc1)C(=O)Nc1ccc(OCCCCCn2cc(CNc3cccc4c3C(=O)N(C3CCC(=O)N(C)C3=O)C4=O)nn2)cc1 (configuration not stated) | inactive | Activity [2]: inactive |
|  | Nc1cccc2c1C(=O)N(C1CCC(=O)NC1=O)C2=O (configuration not stated) | Active |  |
|  | CCCCN(Cc1ccc(C(=O)NO)cc1)C(=O)Nc1ccc(OCCn2cc(CNc3cccc4c3C(=O)N(C3CCC(=O)NC3=O)C4=O)nn2)cc1 (configuration not stated) |  | %max [4]: 88%; DC50 [5]: 3.41 nM |
| Active | CCCCN(Cc1ccc(C(=O)NO)cc1)C(=O)Nc1ccc(OCCCCn2cc(CNc3ccc4c(c3)C(=O)N(C3CCC(=O)NC3=O)C4=O)nn2)cc1 (configuration not stated) |  | Activity [6]: Active |
| Active | CCCCN(Cc1ccc(C(=O)NO)cc1)C(=O)Nc1ccc(OCCCCCn2cc(CNc3ccc4c(c3)C(=O)N(C3CCC(=O)NC3=O)C4=O)nn2)cc1 (configuration not stated) |  |  |
| Active | O=C(CCCCCCC(=O)N/N=C/c1ccc(OCCOCCOCCn2cc(CNc3cccc4c3C(=O)N(C3CCC(=O)NC3=O)C4=O)nn2)cc1)NO (configuration not stated) | Active | %max [4]: 84.1%; DC50 [5]: 9.12 nM |
|  | CCCCN(Cc1ccc(C(=O)OC)cc1)C(=O)Nc1ccc(OCCCCCn2cc(CNc3cccc4c3C(=O)N(C3CCC(=O)NC3=O)C4=O)nn2)cc1 (configuration not stated) | Active | EC50 (MM1.S [7]): 17.7 nM; Activity [2]: inactive; Imax (MM1.S [8]): 44% |
| Active | CCCCN(Cc1ccc(C(=O)NO)cc1)C(=O)Nc1ccc(OCCCn2cc(CCCNc3ccc4c(c3)C(=O)N(C3CCC(=O)NC3=O)C4=O)nn2)cc1 (configuration not stated) |  |  |
|  | CCCCN(Cc1ccc(C(=O)NO)cc1)C(=O)Nc1ccccc1 | inactive |  |
| Active | CCCCN(Cc1ccc(C(=O)NO)cc1)C(=O)Nc1ccc(OCCn2cc(CCCNc3cccc4c3C(=O)N(C3CCC(=O)NC3=O)C4=O)nn2)cc1 (configuration not stated) |  | %max [4]: 86.3%; DC50 [5]: 2.54 nM |

From ChEMBL document CHEMBL4311941, “Development of Multifunctional Histone Deacetylase 6 Degraders with Potent Antimyeloma Activity” (J Med Chem, 2019)
